Data from ChEMBL document CHEMBL1154907, “Synthesis and preclinical evaluations of 2-(2-fluorophenyl)-6,7-methylenedioxyquinolin-4-one monosodium phosphate (CHM-1-P-Na) as a potent antitumor agent” (J Med Chem, 2010).
≈ marks a conversion by molar mass, not a printed value. Calls of active or inactive are those of the source. The rule behind the calls is not given here.

Tests used:
OVCAR-3 [1] = assay: Growth inhibition of human OVCAR-3 cells by SRB assay; assay type: functional
In short: (§1)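 Human cancer cell panel; five concentrations from 10^-4 to 10^-8 M; growth measured by sulforhodamine B colorimetric method; GI50, TGI and LC50 derived from computer-analysed dose-response curves.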

[2] = biological target: Mitogen-activated protein kinase 10 (Homo sapiens) (UniProt P53779); assay: Inhibition of human JNK3 at 10 uM by enzyme assay
In short: (§2)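 Commercial spectrum screen of enzyme assays under standard protocols; percent inhibition tested at 10 μM; IC50 determined for targets showing significant inhibition at that concentration; SEM given where multiple independent determinations.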

[3] = Solubility in water; assay type: physicochemical; conditions: buffer
OVCAR-5 = assay: Growth inhibition of human OVCAR5 cells by SRB assay; assay type: functional; in short: as §1
HCC 2998 = assay: Growth inhibition of human HCC2998 cells by SRB assay; assay type: functional; in short: as §1
[4] = Half life in CD1 mouse at 10 mg/kg, ip; assay type: ADME, organism-based; design: dose 10 mg/kg, route intraperitoneal; conditions: in vivo
In short: (§3)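 Male CD-1 (Crl.) mice, 22-24 g, single 10 mg/kg ip bolus of parent drug in cremophor/DMSO/saline (20/5/75, v/v; 2 mg/mL, 5 mL/kg). Blood sampled at 0, 5, 15, 30 min, 1, 1.5, 2, 4, 6, 9, 24, 27 h, three mice per time point. Plasma extracted with acetonitrile, analysed by LC-MS/MS. Parameters calculated from mean plasma concentrations.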

[5] = Mean residence time in CD1 mouse at 10 mg/kg, ip; assay type: ADME, organism-based; design: dose 10 mg/kg, route intraperitoneal; conditions: in vivo; in short: as §3
MKN-28 = assay: Growth inhibition of human MKN28 cells by SRB assay; assay type: functional; in short: as §1
PC-3 = assay: Growth inhibition of human PC3 cells by SRB assay; assay type: functional; in short: as §1
SF-268 = assay: Growth inhibition of human SF268 cells by SRB assay; assay type: functional
In short: (§4)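 Cancer cell panel; growth measured by sulforhodamine B colorimetric method across five concentrations from 10^-4 to 10^-8 M; GI50, TGI and LC50 derived from computer-analysed dose-response curves.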

[6] = biological target: Cathepsin D (Homo sapiens) (UniProt P07339); assay: Inhibition of human cathepsin D at 10 uM by enzyme assay; in short: as §2
A549 = assay: Growth inhibition of human A549 cells by SRB assay; assay type: functional; in short: as §1
[7] = biological target: Cathepsin E (Homo sapiens) (UniProt P14091); assay: Inhibition of human cathepsin E at 10 uM by enzyme assay; in short: as §2
SF-295 = assay: Growth inhibition of human SF295 cells by SRB assay; assay type: functional; in short: as §4
SF-539 = assay: Growth inhibition of human SF539 cells by SRB assay; assay type: functional; in short: as §4
St-4 = assay: Growth inhibition of human St-4 cells by SRB assay; assay type: functional; in short: as §4
DU-145 = assay: Growth inhibition of human DU145 cells by SRB assay; assay type: functional; in short: as §1
NCI-H460 = assay: Growth inhibition of human NCI-H460 cells by SRB assay; assay type: functional; in short: as §1
Pepsin A (Sus scrofa) = Pepsin A (Sus scrofa) (UniProt P00791); assay: Inhibition of pig pepsin at 10 uM by enzyme assay; in short: as §2
[8] = Growth inhibition of human RXF631L cells by SRB assay; assay type: functional, RXF 631; in short: as §4
[9] = Growth inhibition of human MKN1 cells by SRB assay; assay type: functional, MKN-1; in short: as §1
NCI-H23 = assay: Growth inhibition of human NCI-H23 cells by SRB assay; assay type: functional; in short: as §1
SK-OV-3 = assay: Cell cycle arrest in human SKOV3 cells assessed as accumulation of cells with G2/M DNA at 10 uM after 36 hrs by propidium iodide-based flow cytometry; assay type: functional
In short: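 SKOV-3 cells (DMEM/F-12, 10% fetal calf serum) treated with 10 μM for 6, 12, 24, 36 or 48 h; trypsinized, PBS-washed, fixed in 70% ice-cold ethanol overnight at -20 °C, RNase A treated, propidium iodide stained; DNA content by flow cytometry, phase percentages and hypodiploid fraction scored.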

OVCAR-3 [10] = assay: Antitumor activity against human OVCAR-3 cells xenografted in nude mouse assessed as increase in lifespan of organism at 134 mg/kg, ip administered in Q7D x 3 schedule relative to control; assay type: functional; conditions: route intraperitoneal
OVCAR-4 = assay: Growth inhibition of human OVCAR4 cells by SRB assay; assay type: functional; in short: as §1
LOX IMVI = assay: Growth inhibition of human LOXIMVI cells by SRB assay; assay type: functional; in short: as §1
SNB-78 = assay: Growth inhibition of human SNB78 cells by SRB assay; assay type: functional; in short: as §4
[11] = Tmax in CD1 mouse at 10 mg/kg, ip; assay type: ADME, organism-based; design: dose 10 mg/kg, route intraperitoneal; conditions: in vivo; in short: as §3
DMS-273 = assay: Growth inhibition of human DMS273 cells by SRB assay; assay type: functional; in short: as §1
SNB-75 = assay: Growth inhibition of human SNB75 cells by SRB assay; assay type: functional; in short: as §4
NCI-H522 = assay: Growth inhibition of human NCI-H522 cells by SRB assay; assay type: functional; in short: as §1
MKN-45 = assay: Growth inhibition of human MKN45 cells by SRB assay; assay type: functional; in short: as §1
[12] = Growth inhibition of human HBC5 cells by SRB assay; assay type: functional; in short: as §1
[13] = read-out: pLC50 (the source's name) (converted)

Chain of Cathepsin D (Homo sapiens) (P07339 65-162 limits assumed): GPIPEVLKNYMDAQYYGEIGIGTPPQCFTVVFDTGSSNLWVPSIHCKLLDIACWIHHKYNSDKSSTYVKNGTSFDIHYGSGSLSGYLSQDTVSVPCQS
Chain of Cathepsin D (Homo sapiens) (P07339 169-412 limits assumed): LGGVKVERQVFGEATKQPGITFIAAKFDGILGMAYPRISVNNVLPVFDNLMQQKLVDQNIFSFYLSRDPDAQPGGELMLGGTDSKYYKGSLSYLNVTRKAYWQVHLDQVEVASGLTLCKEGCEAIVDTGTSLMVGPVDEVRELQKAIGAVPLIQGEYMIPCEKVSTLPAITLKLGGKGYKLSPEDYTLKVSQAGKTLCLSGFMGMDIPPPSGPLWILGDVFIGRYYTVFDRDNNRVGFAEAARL
Chain of Pepsin A (Sus scrofa) (P00791 60-385 limits assumed): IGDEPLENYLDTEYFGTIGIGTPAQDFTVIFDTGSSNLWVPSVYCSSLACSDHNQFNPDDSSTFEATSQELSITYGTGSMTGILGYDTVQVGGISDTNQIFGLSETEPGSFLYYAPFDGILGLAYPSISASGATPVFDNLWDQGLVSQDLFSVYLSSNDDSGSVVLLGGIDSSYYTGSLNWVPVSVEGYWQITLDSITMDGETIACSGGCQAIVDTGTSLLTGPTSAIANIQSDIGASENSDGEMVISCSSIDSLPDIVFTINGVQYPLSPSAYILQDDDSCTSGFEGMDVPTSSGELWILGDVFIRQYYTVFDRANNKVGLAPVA
Chain of Mitogen-activated protein kinase 10 (Homo sapiens) (P53779 whole entry): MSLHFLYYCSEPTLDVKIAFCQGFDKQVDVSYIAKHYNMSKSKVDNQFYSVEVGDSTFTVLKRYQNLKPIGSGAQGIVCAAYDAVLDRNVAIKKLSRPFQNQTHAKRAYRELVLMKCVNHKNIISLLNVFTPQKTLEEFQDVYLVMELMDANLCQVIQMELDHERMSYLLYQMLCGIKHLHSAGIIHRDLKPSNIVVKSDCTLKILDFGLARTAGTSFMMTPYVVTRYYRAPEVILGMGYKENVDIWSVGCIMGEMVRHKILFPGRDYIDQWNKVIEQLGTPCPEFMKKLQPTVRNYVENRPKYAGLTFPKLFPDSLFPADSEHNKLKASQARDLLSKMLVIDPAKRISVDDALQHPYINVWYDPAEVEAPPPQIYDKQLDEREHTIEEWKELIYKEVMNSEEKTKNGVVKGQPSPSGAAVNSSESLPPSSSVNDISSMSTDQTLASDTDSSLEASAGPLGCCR
Chain of Cathepsin E (Homo sapiens) (P14091 whole entry): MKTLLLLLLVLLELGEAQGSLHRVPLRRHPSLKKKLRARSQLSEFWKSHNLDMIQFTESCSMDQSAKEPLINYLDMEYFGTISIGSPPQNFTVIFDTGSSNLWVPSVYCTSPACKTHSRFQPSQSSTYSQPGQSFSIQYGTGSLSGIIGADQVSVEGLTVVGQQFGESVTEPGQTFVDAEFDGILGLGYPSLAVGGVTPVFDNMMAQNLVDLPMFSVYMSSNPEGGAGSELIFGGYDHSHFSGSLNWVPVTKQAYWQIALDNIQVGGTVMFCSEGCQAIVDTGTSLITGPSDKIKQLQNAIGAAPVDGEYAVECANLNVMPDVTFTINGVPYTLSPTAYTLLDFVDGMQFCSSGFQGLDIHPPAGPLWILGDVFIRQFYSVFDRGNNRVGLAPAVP

Structure (SMILES): O=c1cc(-c2ccccc2F)[nH]c2cc3c(cc12)OCO3
- GI50 (OVCAR-3 [1]; OVCAR-3): 7080 nM
- CC50 (OVCAR-3 [1]; OVCAR-3, read-out: pLC50 (converted)): > 100000 nM
- TGI (OVCAR-3 [1]; OVCAR-3, read-out: pTGI): > 100000 nM
- inhibition [2]: 55%
- solubility [3]: 0.013 µg/mL (≈ 0.0459 µM)
- GI50 (OVCAR-5; OVCAR-5): 813 nM
- CC50 (OVCAR-5; OVCAR-5, read-out: pLC50 (converted)): > 100000 nM
- TGI (OVCAR-5; OVCAR-5, read-out: pTGI): > 100000 nM
- GI50 (HCC 2998; HCC 2998): 129 nM
- CC50 (HCC 2998; HCC 2998, read-out: pLC50 (converted)): > 100000 nM
- TGI (HCC 2998; HCC 2998, read-out: pTGI (converted)): 1260 nM
- half-life [4]: 7.3 h
- MRT [5]: 7.3 h
- GI50 (MKN-28; MKN-28): 112 nM
- CC50 (MKN-28; MKN-28, read-out: pLC50 (converted)): > 100000 nM
- TGI (MKN-28; MKN-28, read-out: pTGI (converted)): 17800 nM
- GI50 (PC-3; PC-3): 75.9 nM
- CC50 (PC-3; PC-3, read-out: pLC50 (converted)): > 100000 nM
- TGI (PC-3; PC-3, read-out: pTGI): > 100000 nM
- GI50 (SF-268; SF-268): 100 nM
- CC50 (SF-268; SF-268, read-out: pLC50 (converted)): > 100000 nM
- TGI (SF-268; SF-268, read-out: pTGI): > 100000 nM
- inhibition [6]: 27%
- GI50 (A549; A549): 692 nM
- CC50 (A549; A549, read-out: pLC50 (converted)): > 100000 nM
- TGI (A549; A549, read-out: pTGI): > 100000 nM
- inhibition [7]: 12%
- GI50 (SF-295; SF-295): 115 nM
- CC50 (SF-295; SF-295, read-out: pLC50 (converted)): > 100000 nM
- TGI (SF-295; SF-295, read-out: pTGI (converted)): 52500 nM
- GI50 (SF-539): 120 nM
- CC50 (SF-539; [13]): 89100 nM
- TGI (SF-539; read-out: pTGI (converted)): 501 nM
- GI50 (St-4; St-4): 6610 nM
- CC50 (St-4; St-4, read-out: pLC50 (converted)): > 100000 nM
- TGI (St-4; St-4, read-out: pTGI (converted)): 93300 nM
- GI50 (DU-145; DU-145): 50.1 nM
- CC50 (DU-145; DU-145, read-out: pLC50 (converted)): > 100000 nM
- TGI (DU-145; DU-145, read-out: pTGI (converted)): 562 nM
- GI50 (NCI-H460; NCI-H460, read-out: pGI50 (converted)): > 100000 nM
- CC50 (NCI-H460; NCI-H460, read-out: pLC50 (converted)): > 100000 nM
- TGI (NCI-H460; NCI-H460, read-out: pTGI): > 100000 nM
- inhibition (Pepsin A (Sus scrofa)): 85%
- GI50 ([8]; RXF 631): 79.4 nM
- CC50 ([8]; RXF 631, read-out: pLC50 (converted)): > 100000 nM
- TGI ([8]; RXF 631, read-out: pTGI (converted)): 501 nM
- GI50 ([9]; MKN-1): 77.6 nM
- CC50 ([9]; MKN-1, read-out: pLC50 (converted)): > 100000 nM
- TGI ([9]; MKN-1, read-out: pTGI): > 100000 nM
- GI50 (NCI-H23; NCI-H23): 1170 nM
- CC50 (NCI-H23; NCI-H23, read-out: pLC50 (converted)): > 100000 nM
- TGI (NCI-H23; NCI-H23, read-out: pTGI): > 100000 nM
- Activity (SK-OV-3): Active
- Activity (OVCAR-3 [10]): 133%
- GI50 (OVCAR-4): 28.2 nM
- CC50 (OVCAR-4; [13]): 513 nM
- TGI (OVCAR-4; read-out: pTGI (converted)): 64.6 nM
- GI50 (LOX IMVI): 123 nM
- CC50 (LOX IMVI; read-out: pLC50 (converted)): > 100000 nM
- TGI (LOX IMVI; read-out: pTGI (converted)): 676 nM
- GI50 (SNB-78; SNB-78): 219 nM
- CC50 (SNB-78; SNB-78, read-out: pLC50 (converted)): > 100000 nM
- TGI (SNB-78; SNB-78, read-out: pTGI (converted)): 12000 nM
- Tmax [11]: 0.3 h
- GI50 (DMS-273; DMS-273): 56.2 nM
- CC50 (DMS-273; DMS-273, read-out: pLC50 (converted)): > 100000 nM
- TGI (DMS-273; DMS-273, read-out: pTGI): > 100000 nM
- GI50 (SNB-75; SNB-75): 20000 nM
- CC50 (SNB-75; SNB-75, read-out: pLC50 (converted)): > 100000 nM
- TGI (SNB-75; SNB-75, read-out: pTGI): > 100000 nM
- GI50 (NCI-H522; NCI-H522): 60.3 nM
- CC50 (NCI-H522; NCI-H522, read-out: pLC50 (converted)): > 100000 nM
- TGI (NCI-H522; NCI-H522, read-out: pTGI (converted)): 562 nM
- GI50 (MKN-45; MKN-45): 57.5 nM
- CC50 (MKN-45; MKN-45, read-out: pLC50 (converted)): > 100000 nM
- TGI (MKN-45; MKN-45, read-out: pTGI): > 100000 nM
- GI50 ([12]; HBC5): 776 nM
- CC50 ([12]; HBC5, read-out: pLC50 (converted)): > 100000 nM
- TGI ([12]; HBC5, read-out: pTGI): > 100000 nM
